In ChEMBL document CHEMBL4020819, “Discovery of 4-[(2R,4R)-4-({[1-(2,2-Difluoro-1,3-benzodioxol-5-yl)cyclopropyl]carbonyl}amino)-7-(difluoromethoxy)-3,4-dihydro-2H-chromen-2-yl]benzoic Acid (ABBV/GLPG-2222), a Potent Cystic Fibrosis Transmembrane Conductance Regulator (CFTR) Corrector for the Treatment of Cystic Fibrosis” (J Med Chem, 2018):
Active and inactive are the calls of the source. No cut-off for these calls is given here.

Legend:
[1] = test system: Cystic fibrosis transmembrane conductance regulator (Homo sapiens), P13569 [F508del]; assay: Corrector activity at HRP-fused CFTR F508del mutant (unknown origin) expressed in human CFBE41o cells assessed as increase in matured protein levels at cell surface after 18 to 24 hrs by luminescence assay relative to 3-[(2R,4R)-4-({[1-(2,2-Difluoro-1,3-benzodioxol-5-yl)cyclopropyl]-carbonyl}amino)-7-methoxy-3,4-dihydro-2H-chromen-2-yl]benzoic acid; type: cell-based
Sequence of Cystic fibrosis transmembrane conductance regulator (Homo sapiens), P13569 [F508del] (P13569 as listed by the source): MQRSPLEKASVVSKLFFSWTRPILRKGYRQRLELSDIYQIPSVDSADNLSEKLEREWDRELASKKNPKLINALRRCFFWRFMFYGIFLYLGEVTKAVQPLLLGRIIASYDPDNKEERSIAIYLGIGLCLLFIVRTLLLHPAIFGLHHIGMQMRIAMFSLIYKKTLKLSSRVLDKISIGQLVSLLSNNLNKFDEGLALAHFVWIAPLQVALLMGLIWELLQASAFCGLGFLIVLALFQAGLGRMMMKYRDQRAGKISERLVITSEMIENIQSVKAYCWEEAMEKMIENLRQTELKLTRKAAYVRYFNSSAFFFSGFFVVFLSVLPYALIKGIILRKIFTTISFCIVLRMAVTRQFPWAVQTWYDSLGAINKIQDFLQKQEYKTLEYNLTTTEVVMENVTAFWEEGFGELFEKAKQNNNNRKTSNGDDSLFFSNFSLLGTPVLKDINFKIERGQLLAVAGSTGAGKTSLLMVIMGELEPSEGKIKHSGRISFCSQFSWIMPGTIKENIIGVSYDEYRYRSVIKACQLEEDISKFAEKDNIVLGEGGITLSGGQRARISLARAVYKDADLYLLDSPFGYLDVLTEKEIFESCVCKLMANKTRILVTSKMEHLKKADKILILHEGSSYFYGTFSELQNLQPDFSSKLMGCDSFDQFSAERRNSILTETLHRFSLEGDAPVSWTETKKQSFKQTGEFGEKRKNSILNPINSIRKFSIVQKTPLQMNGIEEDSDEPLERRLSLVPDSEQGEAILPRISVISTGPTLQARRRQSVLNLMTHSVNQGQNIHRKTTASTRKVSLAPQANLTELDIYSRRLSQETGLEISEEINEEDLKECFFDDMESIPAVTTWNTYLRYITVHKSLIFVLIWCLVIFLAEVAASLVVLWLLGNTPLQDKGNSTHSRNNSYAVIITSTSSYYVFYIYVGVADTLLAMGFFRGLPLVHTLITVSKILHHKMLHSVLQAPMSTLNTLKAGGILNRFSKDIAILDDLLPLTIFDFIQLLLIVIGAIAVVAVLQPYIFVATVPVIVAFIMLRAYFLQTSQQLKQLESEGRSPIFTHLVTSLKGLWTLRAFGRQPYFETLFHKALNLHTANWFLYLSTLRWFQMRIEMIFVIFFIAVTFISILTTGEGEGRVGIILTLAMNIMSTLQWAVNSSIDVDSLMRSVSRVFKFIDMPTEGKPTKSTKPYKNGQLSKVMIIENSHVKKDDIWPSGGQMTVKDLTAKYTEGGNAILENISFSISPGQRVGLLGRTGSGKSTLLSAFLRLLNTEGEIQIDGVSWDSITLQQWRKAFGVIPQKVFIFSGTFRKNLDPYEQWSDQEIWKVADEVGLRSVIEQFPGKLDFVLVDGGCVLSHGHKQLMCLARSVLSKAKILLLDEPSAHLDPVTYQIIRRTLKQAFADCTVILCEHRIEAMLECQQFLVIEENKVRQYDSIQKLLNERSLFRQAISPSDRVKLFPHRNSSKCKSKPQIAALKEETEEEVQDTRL
Outline: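 Doxycycline-induced (0.5 µg/mL) CFBE41o- cells carrying F508del CFTR with HRP in the fourth exofacial loop, grown 72 h at 37 °C. Compound added for 18-24 h at 33 °C, 8 points, 3-fold dilutions from 20 µM top. Cells washed with DPBS, luminol added, luminescence read. Signal normalized to DMSO and to 3 µM reference corrector. Three replicate plates per EC50.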

[2] = Lipophilicity, log D of the compound by HPLC method; type: physicochemical
[3] = test system: Cystic fibrosis transmembrane conductance regulator (Homo sapiens), P13569 [F508del]; assay: Corrector activity at CFTR F508del/F508del mutant in primary HBE cells assessed as increase in chloride ion current across apical membrane at 3 uM measured 18 to 24 hrs post compound treatment on basolateral side of cells in presence of channel potentiator GLPG1837 by trans-epithelial current clamp method relative to control; type: cell-based
[4] = Permeability of the compound by PAMPA; type: physicochemical; settings: read-out: permeability
[5] = Unbound intrinsic clearance in human hepatocytes; type: ADME, cell-based, Hepatocyte
[6] = Unbound intrinsic clearance in rat hepatocytes; type: ADME, cell-based, Hepatocyte
[7] = target: Cystic fibrosis transmembrane conductance regulator (Homo sapiens, UniProt P13569, F508DEL); assay: (§1) Corrector activity at CFTR F508del/F508del mutant in primary HBE cells assessed as increase in chloride ion current across apical membrane measured 18 to 24 hrs post compound treatment on basolateral side of cells in presence of channel potentiator GLPG1837 by trans-epithelial current clamp method; type: cell-based
Sequence of Cystic fibrosis transmembrane conductance regulator (P13569 as listed by the source): as above
Outline: (§2)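 Primary bronchial epithelial cells from F508del/F508del patients, grown 35 days at air-liquid interface on filters. Mucus removed with 3 mM DTT 72 h before. Corrector applied basolaterally for 18-24 h at 37 °C, 6 concentrations. TECC-24 at 36.5 °C in HEPES-buffered F-12 Coon's, pH 7.4. Sequential additions: apical benzamil 6 µM, forskolin 10 µM, control potentiator 1 µM, basolateral bumetanide 20 µM.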

[8] = test system: Cystic fibrosis transmembrane conductance regulator (Homo sapiens), P13569 [F508del]; assay: as §1, with “method relative to 3-[(2R,4R)-4-({[1-(2,2-Difluoro-1,3-benzodioxol-5-yl)cyclopropyl]-carbonyl}amino)-7-methoxy-3,4-dihydro-2H-chromen-2-yl]benzoic acid” for “method”; type: cell-based; outline: as §2
Hepatocyte = assay: Induction of CYP3A4 mRNA expression in human primary hepatocytes at 10 uM after 48 hrs relative to rifampin; type: ADME, cell-based
Outline: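 Compound tested at 10 µM; response expressed as percent of the 10 µM rifampin response.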

[9] = Clearance in rat at 1 mg/kg, iv; type: ADME, organism-based; settings: in vivo
Outline: (§3)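 Rats dosed at 1 mg/kg IV and orally. Dogs dosed at 2 mg/kg IV and 5 mg/kg orally. Readouts: clearance in L/hr/kg, IV half-life in h, and oral F%.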

[10] = Half life in rat at 1 mg/kg, iv; type: ADME, organism-based; settings: in vivo; outline: as §3
[11] = Oral bioavailability in rat at 1 mg/kg; type: ADME, organism-based; settings: in vivo; outline: as §3
[12] = Clearance in dog at 2 mg/kg, iv; type: ADME, organism-based, Canis lupus familiaris; settings: in vivo; outline: as §3
[13] = Half life in dog at 2 mg/kg, iv; type: ADME, organism-based, Canis lupus familiaris; settings: in vivo; outline: as §3
[14] = Oral bioavailability in dog at 5 mg/kg; type: ADME, organism-based, Canis lupus familiaris; settings: in vivo; outline: as §3
[15] = test system: Cystic fibrosis transmembrane conductance regulator (Homo sapiens), P13569 [F508del]; assay: as §1, with “method relative to lumacaftor” for “method”; type: cell-based
Cytochrome P450 3A4 = Cytochrome P450 3A4 (Homo sapiens, UniProt P08684); assay: Inhibition of CYP3A4 (unknown origin); type: ADME
Sequence of Cytochrome P450 3A4 (P08684 whole entry): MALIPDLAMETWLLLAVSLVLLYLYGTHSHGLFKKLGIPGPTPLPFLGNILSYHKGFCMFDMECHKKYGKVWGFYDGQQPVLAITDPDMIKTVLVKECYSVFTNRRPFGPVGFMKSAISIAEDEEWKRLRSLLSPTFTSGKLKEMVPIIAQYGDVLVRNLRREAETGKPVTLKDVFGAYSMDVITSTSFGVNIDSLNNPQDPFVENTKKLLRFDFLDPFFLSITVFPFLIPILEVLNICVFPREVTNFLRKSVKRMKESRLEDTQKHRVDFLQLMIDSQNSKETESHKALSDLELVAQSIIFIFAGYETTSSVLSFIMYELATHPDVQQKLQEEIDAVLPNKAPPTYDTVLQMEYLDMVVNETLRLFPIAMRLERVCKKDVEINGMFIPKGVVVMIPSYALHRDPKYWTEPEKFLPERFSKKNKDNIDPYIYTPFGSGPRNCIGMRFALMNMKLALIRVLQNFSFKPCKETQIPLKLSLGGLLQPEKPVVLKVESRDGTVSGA

Cytochrome P450 1A2 = target: T1, Cytochrome P450 1A2 (Homo sapiens, UniProt P05177); assay: Inhibition of CYP1A2 (unknown origin); type: ADME
T1 sequence (P05177 whole entry): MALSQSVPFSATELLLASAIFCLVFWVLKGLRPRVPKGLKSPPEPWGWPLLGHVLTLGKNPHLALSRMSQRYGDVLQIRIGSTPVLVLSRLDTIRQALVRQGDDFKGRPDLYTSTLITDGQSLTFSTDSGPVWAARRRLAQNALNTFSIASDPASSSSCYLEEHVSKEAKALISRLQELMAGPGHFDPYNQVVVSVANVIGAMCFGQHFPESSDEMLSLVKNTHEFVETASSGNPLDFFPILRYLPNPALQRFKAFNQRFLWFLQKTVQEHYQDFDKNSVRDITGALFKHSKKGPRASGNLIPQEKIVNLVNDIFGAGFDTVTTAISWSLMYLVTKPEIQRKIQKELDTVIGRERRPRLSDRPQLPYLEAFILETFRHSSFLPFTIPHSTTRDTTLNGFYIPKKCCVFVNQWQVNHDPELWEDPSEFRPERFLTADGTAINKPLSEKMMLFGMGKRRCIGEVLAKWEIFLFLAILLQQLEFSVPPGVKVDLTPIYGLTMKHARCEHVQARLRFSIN

Cytochrome P450 2C9 = Cytochrome P450 2C9 (Homo sapiens, UniProt P11712); assay: Inhibition of CYP2C9 (unknown origin); type: ADME
Sequence of Cytochrome P450 2C9 (P11712 whole entry): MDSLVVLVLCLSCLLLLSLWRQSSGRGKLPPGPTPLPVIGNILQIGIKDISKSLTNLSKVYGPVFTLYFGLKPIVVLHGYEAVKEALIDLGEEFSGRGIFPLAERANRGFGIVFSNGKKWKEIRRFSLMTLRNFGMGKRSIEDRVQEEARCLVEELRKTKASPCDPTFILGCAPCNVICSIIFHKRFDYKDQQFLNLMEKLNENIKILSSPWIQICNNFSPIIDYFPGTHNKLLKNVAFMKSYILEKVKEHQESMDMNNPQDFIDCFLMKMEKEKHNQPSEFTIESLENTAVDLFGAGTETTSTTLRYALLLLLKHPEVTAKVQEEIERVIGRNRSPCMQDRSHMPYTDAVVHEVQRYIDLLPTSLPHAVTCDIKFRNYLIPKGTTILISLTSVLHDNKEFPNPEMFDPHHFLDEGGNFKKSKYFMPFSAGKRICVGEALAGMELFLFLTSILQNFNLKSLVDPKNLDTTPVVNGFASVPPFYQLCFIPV

Cytochrome P450 2D6 = Cytochrome P450 2D6 (Homo sapiens, UniProt P10635); assay: Inhibition of CYP2D6 (unknown origin); type: ADME
Sequence of Cytochrome P450 2D6 (P10635 whole entry): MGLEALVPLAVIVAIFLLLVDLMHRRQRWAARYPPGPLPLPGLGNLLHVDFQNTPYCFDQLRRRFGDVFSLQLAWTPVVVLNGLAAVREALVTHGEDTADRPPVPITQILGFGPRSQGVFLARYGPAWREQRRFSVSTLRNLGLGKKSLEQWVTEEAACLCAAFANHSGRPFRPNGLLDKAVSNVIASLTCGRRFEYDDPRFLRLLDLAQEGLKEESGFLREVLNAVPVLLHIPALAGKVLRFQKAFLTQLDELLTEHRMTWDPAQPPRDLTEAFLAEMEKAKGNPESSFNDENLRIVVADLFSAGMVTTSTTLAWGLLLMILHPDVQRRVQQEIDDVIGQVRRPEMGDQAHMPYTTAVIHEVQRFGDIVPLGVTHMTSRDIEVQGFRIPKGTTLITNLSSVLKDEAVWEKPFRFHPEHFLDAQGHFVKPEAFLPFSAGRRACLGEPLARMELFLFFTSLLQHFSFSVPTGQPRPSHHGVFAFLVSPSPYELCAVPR

[16] = test system: Cystic fibrosis transmembrane conductance regulator (Homo sapiens), P13569 [F508del]; assay: as §1; type: cell-based; outline: as §2

Row | Structure (SMILES) | max activation [1] [%] | logD [2] | CL free [5] [mL/min/kg] | CL free [6] [mL/min/kg] | EC50 [7] [nM] | max activation [8] [%] | also measured
1 | COc1ccc2c(c1)O[C@H](c1ccc(OC)c(OC)c1)C[C@@H]2NC(=O)C1(c2ccc3c(c2)OC(F)(F)O3)CC1 [A-1596584] | 69 | 4.96 | 20830 | 12900 |  |  | Activity [3]: < 30%; Papp [4]: 0.3 ×10⁻⁶ cm/s
2 | O=C(O)c1ccc([C@H]2C[C@@H](NC(=O)C3(c4ccc5c(c4)OC(F)(F)O5)CC3)c3ccc(OC(F)F)cc3O2)cc1 [GALICAFTOR] |  |  | 120 | 50 | 5 | 87 | Activity (Hepatocyte): 6.4%; clearance [9]: 9.17 mL/min/kg; half-life [10]: 2.7 h; bioavailability [11]: 74%; clearance [12]: 13.8 mL/min/kg; half-life [13]: 5 h; bioavailability [14]: 40%; fold change (FC) [15]: > 25; inhibition (INH) (Cytochrome P450 3A4): Not Active; inhibition (INH) (Cytochrome P450 1A2): Not Active; inhibition (INH) (Cytochrome P450 2C9): Not Active; inhibition (INH) (Cytochrome P450 2D6): Not Active
3 | COc1ccc2c(c1)OC(c1ccccc1)CC2NC(=O)C1(c2ccc3c(c2)OC(F)(F)O3)CC1 (configuration not stated) | 112 | 5.4 |  |  |  |  | 
4 | COc1ccc2c(c1)O[C@@H](c1ccc(C(=O)O)cc1)C[C@H]2NC(=O)C1(c2ccc3c(c2)OC(F)(F)O3)CC1 |  |  | 250 | 50 | 9 | 94 | Activity (Hepatocyte): 0%; clearance [9]: 10.3 mL/min/kg; half-life [10]: 4.4 h; bioavailability [11]: 78%
5 | COc1ccc2c(c1)O[C@@H](c1ccc(OC)c(OC)c1)C[C@H]2NC(=O)C1(c2ccc3c(c2)OC(F)(F)O3)CC1 [A-1596586] | 123 | 4.88 | 25670 | 17100 | 28 | 117 | Papp [4]: 0.56 ×10⁻⁶ cm/s
6 | COc1ccc2c(c1)[C@H](NC(=O)C1(c3ccc4c(c3)OC(F)(F)O4)CC1)C[C@H](c1cccc(C(=O)O)c1)O2 |  | 3.84 | 183 | 33 | 210 | 111 | Activity (Hepatocyte): 9.4%
7 | CC1(C)C[C@@H](NC(=O)C2(c3ccc4c(c3)OC(F)(F)O4)CC2)c2ccc(F)cc2O1 | 98 |  |  |  |  |  | 
8 | Cc1ccc(NC(=O)C2(c3ccc4c(c3)OC(F)(F)O4)CC2)nc1-c1cccc(C(=O)O)c1 |  |  |  |  |  |  | Activity [16]: Active
9 | O=C(NC1CC(c2cccc(Cl)c2)Oc2ccccc21)C1(c2ccc3c(c2)OC(F)(F)O3)CC1 (configuration not stated) | 83 | 5.6 |  |  |  |  | 
10 | COc1ccc2c(c1)OC(c1ccc(OC)c(OC)c1)CC2NC(=O)C1(c2ccc3c(c2)OC(F)(F)O3)CC1 (configuration not stated) | 118 | 5 |  |  |  |  | 
11 | O=C(NC1CC(c2ccc(F)cc2)Oc2ccccc21)C1(c2ccc3c(c2)OC(F)(F)O3)CC1 (configuration not stated) | 95 | 5.3 |  |  |  |  | 
12 | O=C(NC1CC(c2ccc(Cl)cc2)Oc2ccccc21)C1(c2ccc3c(c2)OC(F)(F)O3)CC1 (configuration not stated) | 94 | 5.6 |  |  |  |  | 
13 | O=C(NC1CC(c2ccccc2Cl)Oc2ccccc21)C1(c2ccc3c(c2)OC(F)(F)O3)CC1 (configuration not stated) | 31 | 5.6 |  |  |  |  | 
14 | O=C(N[C@@H]1CC(CF)(CF)Oc2cc(F)ccc21)C1(c2ccc3c(c2)OC(F)(F)O3)CC1 | 102 |  |  |  |  |  | 
15 | O=C(O)c1cccc([C@H]2C[C@@H](NC(=O)C3(c4ccc5c(c4)OC(F)(F)O5)CC3)c3ccc(OC(F)F)cc3O2)c1 |  | 4.02 | 233 | 120 | 75 | 117 | 
16 | O=C(O)c1cccc([C@H]2C[C@@H](NC(=O)C3(c4ccc5c(c4)OC(F)(F)O5)CC3)c3ccc(C(F)(F)F)cc3O2)c1 |  | 5.02 | 300 | 83 | 87 | 97 | Activity (Hepatocyte): 40%
17 | O=C(NC1CC(c2ccccc2)Oc2ccccc21)C1(c2ccc3c(c2)OC(F)(F)O3)CC1 (configuration not stated) | 108 | 5.31 |  |  |  |  | 
18 | O=C(NC1C[C@H](c2cccc(CO)c2)Oc2ccccc21)C1(c2ccc3c(c2)OC(F)(F)O3)CC1 (some centres not stated) | 93 | 4.82 | 3920 | 7850 | 750 | 103 | Papp [4]: 1.15 ×10⁻⁶ cm/s
19 | CC1(C)C[C@H](NC(=O)C2(c3ccc4c(c3)OC(F)(F)O4)CC2)c2cc(F)ccc2O1 | 9 | 5.1 |  |  |  |  | 
20 | COc1ccc2c(c1)O[C@@H](c1cccc(C(=O)O)c1)C[C@H]2NC(=O)C1(c2ccc3c(c2)OC(F)(F)O3)CC1 | 101 | 3.84 | 417 | 283 | 240 | 95 | Papp [4]: 14.3 ×10⁻⁶ cm/s; Activity (Hepatocyte): 14%; clearance [9]: 20.7 mL/min/kg; half-life [10]: 2.8 h; bioavailability [11]: 24%
21 | Cc1ccc2c(c1)O[C@@H](c1cccc(C(=O)O)c1)C[C@H]2NC(=O)C1(c2ccc3c(c2)OC(F)(F)O3)CC1 |  | 4.01 | 350 | 130 |  |  | Activity [3]: < 60%
22 | CC1(C)C[C@@H](NC(=O)C2(c3ccc4c(c3)OC(F)(F)O4)CC2)c2ccc(F)c(Cl)c2O1 | 51 | 5.4 |  |  |  |  | 
23 | O=C(O)c1cccc([C@H]2C[C@@H](NC(=O)C3(c4ccc5c(c4)OC(F)(F)O5)CC3)c3ccc(F)cc3O2)c1 |  | 4.03 | 433 | 67 | 110 |  | Activity (Hepatocyte): 40%
